Results: ChEMBL document CHEMBL3576870, “Monanchosterols A and B, bioactive bicyclo[4.3.1]steroids from a Korean sponge Monanchora sp” (J Nat Prod, 2015)
One block for each molecule: values may come before it. Activity calls are given as the source filed them. The rule behind the calls is not given here.

Columns and labels:
RAW264.7 [1] = assay: Cytotoxicity against mouse RAW264.7 cells; format: cell-based; conditions: for Activity: mouse, raw264.7
RAW264.7 [2] = assay: Antiinflammatory activity in mouse RAW264.7 cells assessed as inhibition of LPS-stimulated IL-6 mRNA expression at 10 uM after 24 hrs by RT-qPCR analysis relative to control; format: functional; conditions: RAW264.7, 24 h
Method in brief: (§1)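 RAW 264.7 cells grown in DMEM with 10% heat-inactivated FBS and 1% penicillin-streptomycin at 37 °C, 5% CO2. Plated at 3 × 10^5 cells/mL in six-well plates, left 24 h. Then given 0.1 μg/mL LPS with or without test compound (0.1–100 μM) for 24 h. mRNA quantified by RT-qPCR after RNA extraction, normalized to 18s mRNA and expressed as ratio to DMSO. SB203580 (10 μM) served as reference. Mean ± SD of three independent experiments.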

RAW264.7 [3] = assay: Antiinflammatory activity in mouse RAW264.7 cells assessed as inhibition of LPS-stimulated IL-6 mRNA expression after 24 hrs by RT-qPCR analysis; format: functional, cell-based; conditions: for IC50: RAW264.7, 24 h; method in brief: as §1
RAW264.7 [4] = assay: Antiinflammatory activity in mouse RAW264.7 cells assessed as inhibition of LPS-stimulated TNF-alpha mRNA expression at 0.1 to 100 uM after 24 hrs by RT-qPCR analysis; format: functional, cell-based; method in brief: as §1
RAW264.7 [5] = assay: Antiinflammatory activity in mouse RAW264.7 cells assessed as inhibition of LPS-stimulated COX-2 mRNA expression at 0.1 to 100 uM after 24 hrs by RT-qPCR analysis; format: functional, cell-based; method in brief: as §1

IC50 (RAW264.7 [3]): 5.2 µM
SMILES: C=C(CC[C@@H](C)[C@H]1[C@H](O)C[C@H]2[C@@H]3CC=C4C[C@@H](O)CC[C@]4(C)[C@H]3CC[C@]12C)C(C)C
Activity (RAW264.7 [1]): Non-toxic
inhibition at 10 µM (RAW264.7 [2]): 67%
inhibition (RAW264.7 [3]): Dose-dependent effect
inhibition (RAW264.7 [4]): inactive
inhibition (RAW264.7 [5]): inactive

SMILES: C[S+]([O-])c1ccc(-c2nc(-c3ccc(F)cc3)c(-c3ccncc3)[nH]2)cc1 (centres undefined) [SB-203580]
inhibition at 10 µM (RAW264.7 [2]): 53%

IC50 (RAW264.7 [3]): 5 µM
SMILES: CC(=O)O[C@H]1CC[C@@]2(C)C(=O)[C@@H]1[C@H](O)C=C1[C@@H]3CC[C@H]([C@H](C)CCC=C(C)C)[C@@]3(C)CC[C@@H]12
Activity (RAW264.7 [1]): Non-toxic
inhibition at 10 µM (RAW264.7 [2]): 69%
inhibition (RAW264.7 [3]): Dose-dependent effect
inhibition (RAW264.7 [4]): inactive
inhibition (RAW264.7 [5]): inactive

SMILES: CC(C)=CCC[C@@H](C)[C@H]1CC[C@H]2C3=C[C@@H](O)[C@H]4C(=O)[C@](C)(CC[C@@H]4O)[C@H]3CC[C@]12C
IC50 (RAW264.7 [1]; Mus musculus, RAW264.7): 65 µM
